# Measured values from ChEMBL document CHEMBL1649122, “Abc1p is a multidrug efflux transporter that tips the balance in favor of innate azole resistance in Candida krusei” (2009).
# The source made the active and inactive calls. The rule behind the calls is not given here.
# How the values were obtained:
# [1] = molecular target: ATP binding cassette transporter Abc1p (Issatchenkia orientalis) (UniProt Q09GQ4); experiment: Inhibition of Candida krusei ABC1 expressed in Saccharomyces cerevisiae isolate ADdelta at 0.37 nM; conditions: Pichia kudriavzevii
# [2] = test system: Pichia kudriavzevii; experiment: Antimicrobial activity against Candida krusei NZCDC 89.102 after 48 hrs by CLSI method; assay type: functional
# How it was run: (§1)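 Azole MICs were determined by the CLSI M27-A2 broth microdilution reference method. They were interpreted against the CLSI breakpoints. Strains were maintained in YPD medium (1% yeast extract, 2% peptone, 2% glucose).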
# [3] = test system: Pichia kudriavzevii; experiment: Antimicrobial activity against Candida krusei NZCDC 89.102 after 48 hrs by liquid microdilution assay; assay type: functional; conditions: NZCDC 89.102, 48 h
# How it was run: (§2)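 Liquid broth microdilution susceptibility assay in CSM medium at pH 7.0, which was also the medium used for the expression studies. Fungal strains were maintained in YPD. The S. cerevisiae test strains carry C. krusei ABC1 or fungal ERG11 alleles integrated at the chromosomal PDR5 locus.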
# [4] = test system: Pichia kudriavzevii; experiment: Antimicrobial activity against Candida krusei NZCDC 89.221 after 48 hrs by liquid microdilution assay; assay type: functional; conditions: NZCDC 89.221, 48 h; how it was run: as §2
# [5] = test system: Saccharomyces cerevisiae; experiment: Fold resistant, ratio of MIC for Saccharomyces cerevisiae isolate ADdelta overexpressing Saccharomyces cerevisiae ERG11 to MIC for Saccharomyces cerevisiae isolate ADdelta overexpressing Abc1p; assay type: functional
# How it was run: (§3)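 Fold resistance is the ratio of azole MICs between S. cerevisiae overexpressing strains. The MICs were measured by liquid broth microdilution in CSM medium at pH 7.0. The ERG11 or ABC1 constructs are integrated at the PDR5 locus.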
# [6] = test system: Pichia kudriavzevii; experiment: Antimicrobial activity against Candida krusei B2399 after 48 hrs by liquid microdilution assay; assay type: functional; conditions: B2399, 48 h; how it was run: as §2
# [7] = test system: Saccharomyces cerevisiae; experiment: Antimicrobial activity against Saccharomyces cerevisiae isolate ADdelta overexpressing Candida krusei ERG11g after 48 hrs by liquid microdilution assay; assay type: functional; how it was run: as §2
# [8] = molecular target: ATP binding cassette transporter Abc1p (Issatchenkia orientalis) (UniProt Q09GQ4); experiment: Inhibition of Candida krusei ABC1 expressed in Saccharomyces cerevisiae isolate ADdelta at 0.36 nM; conditions: Pichia kudriavzevii
# How it was run: (§4)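 Agarose disk-diffusion test of S. cerevisiae AD overexpressing C. krusei Abc1p, with the parent AD strain as comparison. Cells were pregrown from YPD overnight into CSM to mid-log at 30°C. They were seeded at OD600 0.008 in CSM with 0.6% agarose, overlaid on CSM agar (pH 7.0). Paper disks carrying set nmol amounts of xenobiotic were applied, and plates were incubated at 30°C for 48 h before reading growth inhibition zones.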
# [9] = molecular target: ATP binding cassette transporter Abc1p (Issatchenkia orientalis) (UniProt Q09GQ4); experiment: Inhibition of Candida krusei […] expressed in Saccharomyces cerevisiae isolate ADdelta assessed as fractional inhibitory concentration index at 2.5 ug/ml after 48 hrs by checkerboard susceptibility assay; conditions: Pichia kudriavzevii
# How it was run: (§5)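 Checkerboard susceptibility assay combining the Abc1p inhibitor with FLC or ITC. MICs were determined at various inhibitor concentrations. The fractional inhibitory concentration index was calculated for each combination.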
# [10] = test system: Saccharomyces cerevisiae; experiment: Antimicrobial activity against Saccharomyces cerevisiae isolate ADdelta overexpressing Candida albicans ERG11A after 48 hrs by liquid microdilution assay; assay type: functional; how it was run: as §2
# [11] = test system: Saccharomyces cerevisiae; experiment: Fold resistant, ratio of MIC for Saccharomyces cerevisiae isolate ADdelta overexpressing Candida albicans ERG11A to MIC for Saccharomyces cerevisiae isolate ADdelta overexpressing Abc1p; assay type: functional; how it was run: as §3
# [12] = molecular target: ATP binding cassette transporter Abc1p (Issatchenkia orientalis) (UniProt Q09GQ4); experiment: Inhibition of Candida krusei B2399 Abc1p assessed as fractional inhibitory concentration index at 2.5 ug/ml after 48 hrs by checkerboard susceptibility assay; conditions: Pichia kudriavzevii; how it was run: as §5
# [13] = test system: Pichia kudriavzevii; experiment: Antimicrobial activity against Candida krusei IFO0011 after 48 hrs by liquid microdilution assay; assay type: functional; conditions: IFO0011, 48 h; how it was run: as §2
# [14] = test system: Pichia kudriavzevii; experiment: Increase in ERG11 mRNA expression in Candida krusei B2399 at 2 times MIC concentration after 1 hr by hot-phenol extraction based Northern blotting; assay type: functional, organism-based
# How it was run: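 Logarithmically grown C. krusei B2399 was exposed to azole for 60 min (2x MIC for VRC, MCZ and ITC; 1x MIC for FLC) alongside an untreated control. Total RNA was extracted with hot phenol, and 10 µg was run on 1.2% denaturing agarose. It was Northern blotted and probed with a radiolabeled ERG11 fragment. ACT1 mRNA served as internal control, with EtBr-stained rRNA showing loading.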
# [15] = test system: Saccharomyces cerevisiae; experiment: Antimicrobial activity against Saccharomyces cerevisiae isolate AD overexpressing Candida krusei ERG11C after 48 hrs by liquid microdilution assay; assay type: functional; how it was run: as §2
# [16] = test system: Saccharomyces cerevisiae; experiment: Fold resistant, ratio of MIC for Saccharomyces cerevisiae isolate ADdelta overexpressing Candida krusei ERG11C to MIC for Saccharomyces cerevisiae isolate ADdelta overexpressing Abc1p; assay type: functional; how it was run: as §3
# [17] = test system: Pichia kudriavzevii; experiment: Antimicrobial activity against Candida krusei NZCDC 89.221 after 48 hrs by CLSI method; assay type: functional; how it was run: as §1
# [18] = test system: Pichia kudriavzevii; experiment: Antimicrobial activity against Candida krusei NZCDC 89.021 after 48 hrs by CLSI method; assay type: functional; conditions: NZCDC 89.021, 48 h; how it was run: as §1
# [19] = test system: Saccharomyces cerevisiae; experiment: Antimicrobial activity against Saccharomyces cerevisiae isolate ADdelta overexpressing Saccharomyces cerevisiae ERG11 after 48 hrs by liquid microdilution assay; assay type: functional; how it was run: as §2
# [20] = test system: Pichia kudriavzevii; experiment: Antimicrobial activity against Candida krusei B2399 after 48 hrs by CLSI method; assay type: functional; conditions: B2399, 48 h; how it was run: as §1
# [21] = test system: Pichia kudriavzevii; experiment: Antimicrobial activity against Candida krusei NZCDC 89.021 after 48 hrs by liquid microdilution assay; assay type: functional; conditions: NZCDC 89.021, 48 h; how it was run: as §2
# [22] = test system: Pichia kudriavzevii; experiment: Antimicrobial activity against Candida krusei IFO0011 after 48 hrs by CLSI method; assay type: functional; conditions: IFO0011, 48 h; how it was run: as §1
# [23] = test system: Pichia kudriavzevii; experiment: Antimicrobial activity against Candida krusei NZCDC 90.147 after 48 hrs by liquid microdilution assay; assay type: functional; conditions: NZCDC 90.147, 48 h; how it was run: as §2
# [24] = test system: Saccharomyces cerevisiae; experiment: Antimicrobial activity against Saccharomyces cerevisiae isolate ADdelta overexpressing Abc1p after 48 hrs by liquid microdilution assay; assay type: functional; how it was run: as §2
# [25] = test system: Pichia kudriavzevii; experiment: Antimicrobial activity against Candida krusei NZCDC 90.147 after 48 hrs by CLSI method; assay type: functional; how it was run: as §1
# [26] = test system: Saccharomyces cerevisiae; experiment: Fold resistant, ratio of MIC for Saccharomyces cerevisiae isolate ADdelta overexpressing Candida krusei ERG11g to MIC for Saccharomyces cerevisiae isolate ADdelta overexpressing Abc1p; assay type: functional; how it was run: as §3
# [27] = molecular target: ATP binding cassette transporter Abc1p (Issatchenkia orientalis) (UniProt Q09GQ4); experiment: Inhibition of Candida krusei ABC1 expressed in Saccharomyces cerevisiae isolate ADdelta at 87 nM; conditions: Pichia kudriavzevii; how it was run: as §4
# [28] = molecular target: ATP binding cassette transporter Abc1p (Issatchenkia orientalis) (UniProt Q09GQ4); experiment: Inhibition of Candida krusei Abc1g expressed in Saccharomyces cerevisiae isolate ADdelta assessed as reduction of fluconazole MIC at 2.5 ug/ml after 48 hrs by checkerboard susceptibility assay; conditions: Pichia kudriavzevii
# How it was run: (§6)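 Checkerboard liquid microdilution in CSM (pH 7.0). FLC or ITC MICs of AD/CkABC1g or C. krusei B2399 were measured across a range of milbemycin concentrations. Interaction was expressed as fractional inhibitory concentration index (FICI).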
# [29] = molecular target: ATP binding cassette transporter Abc1p (Issatchenkia orientalis) (UniProt Q09GQ4); experiment: Inhibition of Candida krusei IF011 Abc1p assessed as reduction of itraconazole MIC at 1 ug after 48 hrs by agarose diffusion assay; conditions: Pichia kudriavzevii
# [30] = molecular target: ATP binding cassette transporter Abc1p (Issatchenkia orientalis) (UniProt Q09GQ4); experiment: Inhibition of Candida krusei Abc1p expressed in Saccharomyces cerevisiae isolate AD assessed as reduction of itraconazole MIC at 1 ug after 48 hrs by agarose diffusion assay; conditions: Pichia kudriavzevii
# [31] = molecular target: ATP binding cassette transporter Abc1p (Issatchenkia orientalis) (UniProt Q09GQ4); experiment: Inhibition of Candida krusei B2399 Abc1p assessed as reduction of itraconazole MIC at 2.5 ug/ml after 48 hrs by checkerboard susceptibility assay; conditions: Pichia kudriavzevii; how it was run: as §6
# [32] = molecular target: ATP binding cassette transporter Abc1p (Issatchenkia orientalis) (UniProt Q09GQ4); experiment: Inhibition of Candida krusei B2399 Abc1p assessed as reduction of fluconazole MIC at 2.5 ug/ml after 48 hrs by checkerboard susceptibility assay; conditions: Pichia kudriavzevii; how it was run: as §6
# [33] = molecular target: ATP binding cassette transporter Abc1p (Issatchenkia orientalis) (UniProt Q09GQ4); experiment: Inhibition of Candida krusei B2399 Abc1p assessed as reduction of itraconazole MIC at 1 ug after 48 hrs by agarose diffusion assay; conditions: Pichia kudriavzevii
# [34] = molecular target: ATP binding cassette transporter Abc1p (Issatchenkia orientalis) (UniProt Q09GQ4); experiment: Inhibition of Candida krusei Abc1g expressed in Saccharomyces cerevisiae isolate ADdelta assessed as reduction of itraconazole MIC at 2.5 ug/ml after 48 hrs by checkerboard susceptibility assay; conditions: Pichia kudriavzevii; how it was run: as §6
smiles,measurement,setting,value
C[C@@H]1C[C@@H]([C@H](O)CC2CC(=O)NC(=O)C2)C(=O)[C@@H](C)C1,Activity,[1],Active
CCC(C)n1ncn(-c2ccc(N3CCN(c4ccc(OCC5COC(Cn6cncn6)(c6ccc(Cl)cc6Cl)O5)cc4)CC3)cc2)c1=O (centres undefined) [ITRACONAZOLE],MIC,[2],0.25 µg/mL
same,MIC,[3],2 µg/mL
same,MIC,[4],1 µg/mL
same,ratio,[5],8
same,MIC,[6],0.5 µg/mL
same,MIC,[7],4 µg/mL
same,Activity,[8],inactive
same,fractional inhibitory concentration index (FICI),[9],0.104
same,MIC,[10],0.125 µg/mL
same,ratio,[11],4
same,fractional inhibitory concentration index (FICI),[12],0.298
same,MIC,[13],1 µg/mL
same,Activity,[14],Active
same,MIC,[15],0.063 µg/mL
same,ratio,[16],2
same,MIC,[17],0.125 µg/mL
same,MIC,[18],0.25 µg/mL
same,MIC,[19],0.25 µg/mL
same,MIC,[20],0.25 µg/mL
same,MIC,[21],1 µg/mL
same,MIC,[22],0.25 µg/mL
same,MIC,[23],1 µg/mL
same,MIC,[24],0.031 µg/mL
same,MIC,[25],0.25 µg/mL
same,ratio,[26],128
C[C@@H]1[C@H](O)[C@@H](C)/C=C/C=C/C=C/C=C/C=C/C=C/C=C/[C@H](O[C@@H]2O[C@H](C)[C@@H](O)[C@H](N)[C@@H]2O)C[C@@H]2O[C@](O)(C[C@@H](O)C[C@@H](O)[C@H](O)CC[C@@H](O)C[C@@H](O)CC(=O)O[C@H]1C)C[C@H](O)[C@H]2C(=O)O,Activity,[27],inactive
C/C=C(\C)C(=O)OCC1=C[C@H]2C(=O)O[C@H]3C[C@@H](C/C=C(\C)C[C@@H](C)/C=C/C=C4\CO[C@H]([C@@H]1O)[C@@]42O)O[C@@]1(CC[C@H](C)[C@@H](C)O1)C3,Activity,[28],Active
same,Activity,[29],Active
same,Activity,[30],Active
same,MIC,[31],0.125 µg/mL
same,MIC,[32],64 µg/mL
same,Activity,[33],Active
same,Activity,[34],Active
